Results from ChEMBL document CHEMBL1144415, “Identification of novel low molecular weight CXCR4 antagonists by structural tuning of cyclic tetrapeptide scaffolds” (J Med Chem, 2005).

Molecular target: T1, C-X-C chemokine receptor type 4 (Homo sapiens, UniProt P61073)
Experiment: Inhibition of [125I]SDF-1 binding to C-X-C chemokine receptor type 4 (CXCR4) expressed in CHO cells
Format: cell-based
Settings: not given
Outline: (§1)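 Stable CXCR4-expressing CHO transfectants harvested with trypsin-EDTA, recovered 4 to 5 h in complete growth medium, washed in cold binding buffer (PBS with 2 mg/mL BSA). Cells at 1 × 10⁷ cells/mL incubated with 0.1 nM [¹²⁵I]-SDF-1 for 2 h on ice with agitation. Bound and free separated by centrifugation through oil cushion, gamma counting. IC50 from at least three independent experiments, mean with SD.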

T1 sequence (P61073 whole entry): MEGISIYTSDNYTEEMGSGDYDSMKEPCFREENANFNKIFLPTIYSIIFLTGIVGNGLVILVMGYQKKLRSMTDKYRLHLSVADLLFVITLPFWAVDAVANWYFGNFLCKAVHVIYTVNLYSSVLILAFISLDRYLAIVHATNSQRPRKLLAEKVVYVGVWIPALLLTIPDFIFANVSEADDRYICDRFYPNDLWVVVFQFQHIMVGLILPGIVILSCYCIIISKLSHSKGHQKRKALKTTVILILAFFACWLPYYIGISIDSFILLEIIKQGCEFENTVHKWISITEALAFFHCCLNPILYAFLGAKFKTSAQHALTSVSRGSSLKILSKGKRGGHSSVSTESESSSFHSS

Compared with `N=C(N)NCCC[C@@H]1NC(=O)[C@@H](NC(=O)CCNC(=N)N)CSSC[C@H](C(=O)NCCc2ccc(O)cc2)NC(=O)[C@H](Cc2ccc3ccccc3c2)NC1=O`, `N=C(N)NCCCN[C@H]1CSSC[C@H](C(=O)NCCc2ccc(O)cc2)NC(=O)[C@H](Cc2ccc3ccccc3c2)NC(=O)[C@H](CCCNC(=N)N)NC1=O` is 1.9-fold higher in IC50: 0.53 µM for the first, 1 µM for the second.

Going from `CN1C(=O)[C@@H](NC(=O)CCN=C(N)N)CSSC[C@H](C(=O)NCCc2ccc(O)cc2)NC(=O)[C@H](Cc2ccc3ccccc3c2)NC(=O)[C@@H]1CCCN=C(N)N` to `N=C(N)NCCC[C@@H]1NC(=O)[C@@H](CCC(N)=O)NC(=O)[C@@H](Cc2ccc(O)cc2)NC(=O)CNC(=O)[C@H](Cc2ccc3ccccc3c2)NC1=O`, the IC50 falls from greater than 10 µM to 0.17 µM. The second is the more potent here.

Going from `N=C(N)NCCC[C@@H]1NC(=O)[C@H]2CCCN2C(=O)[C@@H](Cc2ccc(O)cc2)NC(=O)CNC(=O)[C@H](Cc2ccc3ccccc3c2)NC1=O` to `N=C(N)NCCC[C@@H]1NC(=O)[C@@H]2CCCN2C(=O)[C@@H](Cc2ccc(O)cc2)NC(=O)CNC(=O)[C@H](Cc2ccc3ccccc3c2)NC1=O`, the IC50 rises from 0.42 µM to 1.6 µM (3.8-fold).

`N=C(N)NCCC[C@@H]1NC(=O)[C@@H](CCC(=O)O)NC(=O)[C@@H](Cc2ccc(O)cc2)NC(=O)CNC(=O)[C@H](Cc2ccc3ccccc3c2)NC1=O` gave an IC50 of 0.61 µM.

Same assay, conditions: cho

`N=C(N)NCCC[C@H]1NC(=O)[C@@H](CCCN=C(N)N)NC(=O)[C@H](Cc2ccc(O)cc2)NC(=O)/C=C\[C@@H](Cc2ccc3ccccc3c2)NC1=O` and `N=C(N)NCCC[C@@H]1NC(=O)[C@H](Cc2ccc(O)cc2)NC(=O)/C=C\[C@@H](Cc2ccc3ccccc3c2)NC(=O)[C@@H](CCCNC(=N)N)NC1=O` cannot be ordered by IC50: greater than 1 µM for the first, greater than 1 µM for the second.

Molecular target: T1, C-X-C chemokine receptor type 4
Experiment: Inhibition of [125I]SDF-1 binding to C-X-C chemokine receptor type 4 (CXCR4) expressed in CHO cells; range = 1-10 uM
Format: cell-based
Settings: not given
Outline: as §1

`N=C(N)NCCC(=O)N[C@H]1C/C=C\C[C@H](C(=O)NCCc2ccc(O)cc2)NC(=O)[C@H](Cc2ccc3ccccc3c2)NC(=O)[C@H](CCCN=C(N)N)NC1=O` gave an IC50 of 10 µM.
